CHRM4 antagonist: antagonists of human muscarinic M4 receptor (CHRM4); CHO-hM4 cells, ACh EC80, Fluo-8 calcium fluorescence; 360,000 tested, 0.73% active; inhibition, % at 3 µM;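 active means inhibition above its plate's cutoff, the mean inhibition of sample wells plus 3 SD, cut at about 27% in these data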;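 further: 0% = acetylcholine EC80 with DMSO and 100% = DMSO without agonist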
Target sequence (P08173 whole entry, looked up): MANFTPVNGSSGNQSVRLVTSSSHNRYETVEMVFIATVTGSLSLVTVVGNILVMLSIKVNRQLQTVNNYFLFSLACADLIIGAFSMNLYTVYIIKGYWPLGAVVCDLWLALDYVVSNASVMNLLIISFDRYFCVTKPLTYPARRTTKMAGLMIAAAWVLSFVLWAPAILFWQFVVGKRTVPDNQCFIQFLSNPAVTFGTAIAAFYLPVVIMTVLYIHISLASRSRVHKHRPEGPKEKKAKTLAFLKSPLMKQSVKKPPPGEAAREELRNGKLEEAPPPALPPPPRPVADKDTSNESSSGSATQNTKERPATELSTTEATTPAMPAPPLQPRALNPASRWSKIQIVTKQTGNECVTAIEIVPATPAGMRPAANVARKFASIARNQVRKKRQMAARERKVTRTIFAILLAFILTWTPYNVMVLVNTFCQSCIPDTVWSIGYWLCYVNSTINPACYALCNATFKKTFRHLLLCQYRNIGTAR
CHRM4 PAM: potentiates acetylcholine response at human M4 receptor | CHO-K1 hM4/Gqi5, Fluo-8 calcium fluorescence, ACh EC20; 0% = ACh EC20, 100% = maximal ACh | activation, % at 3 µM | 360,000 tested, 0.4% active | AID 624126;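 active means activation above its plate's cutoff, the mean activation of sample wells plus 3 SD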
TAAR1 ag: human TAAR1 agonism; Q96RJ0; CHO RD-HGA16 TAAR1, Fluo-8 calcium fluorescence; vehicle wells 0%, saturating PEA agonist 100%; activation, % at 3 µM; 360,000 tested, 0.99% active; AID 624467;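 active means activation above the mean activation of all test compounds in the run plus 3 SD, cut at about 38% in these data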
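System: CHO RD-HGA16 cells carrying human TAAR1 plus Gα16; Incubation: 17-24 h seeding, 75 min 37 °C dye, 30 min RT; Measured by: Fluo-8 fluorescence, 5 s baseline then 140 s kinetic read; Control set: DMSO and PEA EC100; Replication: single well for each compound.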
M4 ag: agonists of human muscarinic M4 receptor (CHRM4). CHO-K1 hM4/Gqi5, Fluo-8 calcium fluorescence; vehicle 0%, full acetylcholine response 100%. 360,000 tested, 0.14% active. P08173. activation, % at 3 µM;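 active means activation above the run mean over all test wells plus 3 SD, cut at about 32% in these data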;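 further: peak over basal fluorescence ratio per well then scaled between controls; 0% = DMSO wells and 100% = acetylcholine at EC100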
TAAR1 antag: antagonists of human TAAR1; 360,000 tested, 1.5% active; AID 624466; CHO RD-HGA16 TAAR1, Fluo-8 calcium fluorescence, antagonist; inhibition, % at 3 µM;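 active means inhibition above a per-plate cutoff, the mean inhibition of test compounds on that plate plus 3 SD, cut at about 49% in these data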;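 further: 0% = DMSO plus EC80 beta-PEA response and 100% = DMSO alone without agonist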
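Material: RD-HGA16 CHO cells with stable hTAAR1 and Gα16; Dosing: single nominal final test compound concentration of 3 µM; Schedule: seeding 17-24 h prior, 75-min 37 °C, 30-min RT dye loading; Detection: kinetic Fluo-8 calcium fluorescence measurement; Measure: % inhibition from peak post-agonist over basal fluorescence ratio; Benchmarks: vehicle and agonist controls.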
* hit, by the source's call; . = not tested or not shown. Shown are actives, neighbours in structure and some others; about 3% of the full set was active somewhere.

SMILES	CHRM4 antagonist	CHRM4 PAM	TAAR1 ag	M4 ag	TAAR1 antag
CC(O)(C#CCN1CCCCCC1)c1ccccc1 (configuration not stated)	23	-20	2	15	-26
COc1ccc(Cn2c(SCc3ccc(C)cc3)nc3cc(OC)c(OC)cc3c2=N)cc1Cl	12	11	41*	1	1
CC(=O)OCC(COC(C)=O)(CN1C(=O)c2ccccc2C1=O)CN1C(=O)c2ccccc2C1=O	.	.	1	.	-10
CNC[C@@H]1OCc2ccccc2-c2c(n(C)c3ccccc23)C(=O)N([C@@H](C)CO)C[C@@H]1C	.	.	7	.	-24
CCOC(=O)C1(C)CCCN1C(=O)c1cccs1 (configuration not stated)	-9	1	5	1	-5
CC(C)(C)C(C(=O)NCc1ccccc1)N1CCN(CCN2CCOCC2)CC1 (configuration not stated)	-2	4	1	0	-8
O=C(NC1(C(=O)O)CCCC1)c1ccccc1	-8	16*	2	1	-17
O=C(CN1CCC(O)CC1)N1c2ccccc2C=Cc2ccccc21	29*	-21	1	1	-7
CC(C)NC(=O)Nc1cccc2c1O[C@H](CN(C)C(=O)Nc1ccc(C(F)(F)F)cc1)[C@@H](C)CN([C@H](C)CO)C2=O	-13	0	5	0	-19
CCOc1ccccc1N1CCN(c2nc3ccccc3nc2C(C#N)C(=O)OC)CC1 (configuration not stated)	-10	3	4	1	6
Cc1nc(NCCc2cnc[nH]2)c2oc3ccccc3c2n1	-3	2	17	1	-8
CCCCN(CCCC)CCCN1CC(=O)N2[C@@H](Cc3c([nH]c4ccccc34)C2(C)C)C1=O	86*	-19	4	2	-4
O=C(CNC(=O)c1ccccc1Cl)NCCc1cccs1	-19	10	40*	2	-5
CC(CN1CCCCC1)OC(=O)C(C)(c1ccccc1)c1ccccc1 (configuration not stated)	20	-18	7	-1	7
CCCCCCCCN1C(=O)[C@@H](CC(=O)NCC23CC4CC(CC(C4)C2)C3)C[C@@]2(C(=O)OC)C1=C[C@H](C1CCCC1)O[C@@H]2C	.	.	2	.	-14
c1ccc(C[C@H]2COc3c4ccccc4nn32)cc1	-7	4	0	2	-31
CC(C)(C)CN1CCC(Oc2cccc(C(=O)NCCCOc3cccnc3)c2)CC1	68*	-15	3	4	-10
CC(O)[C@@H](NC(=O)C1CCC(CNC(=O)[C@H](Cc2ccccc2)NC(=O)OC(C)(C)C)CC1)C(=O)O (some centres not stated)	-9	16*	1	0	-19
Cc1ccc(-n2nnnc2-c2cnc3ccc(Cl)cc3c2-c2ccccc2)cc1	-2	-2	0	0	-11
COc1ccc(NC(=O)Nc2ccc3c(c2)N(C)C(=O)CS3)cc1OC	-10	-1	2	17	17
S=C1NC[C@H](Cc2ccccc2)N1CC1CCN(CCCC2CCCC2)CC1	42*	-15	2	8	2
C[C@H]1CN([C@@H](C)CO)C(=O)c2cc(C#CC3(O)CCCC3)cnc2O[C@H]1CN(C)C(=O)C1CC1	-15	9	0	1	1
C/C(CC1CC2=C(CC1(C)C)C(C)(C)CCC2)=N\NC(N)=S (configuration not stated)	5	43*	0	1	15
Cc1ccccc1NC(=S)NN1CCN(C)CC1	3	30*	2	1	-1
CCCCCCCCN1C(=O)[C@@H](CC(=O)NCc2ccc(C)o2)C[C@@]2(C(=O)OC)C1=C[C@H](C1CCCC1)O[C@@H]2C	.	.	-1	.	-33
SMILES	CHRM4 antagonist	CHRM4 PAM	TAAR1 ag	M4 ag	TAAR1 antag
C=CCn1c(SCc2ccc(C(=O)Nc3nccs3)cc2)nnc1-c1ccc(C)c(Cl)c1	20	-16	8	9	65*
CS(=O)(=O)N1CCN(C/C=C/c2ccccc2)CC1	-5	19*	5	1	-11
Cc1ccc(Oc2nc3c(c(=O)n(Cc4ccccc4F)c(=O)n3C)n2C)cc1	11	-6	20	2	50*
O=C(N[C@H](C(=O)N1CCC[C@H]1C(=O)NC1CCCC1)C1CCCCC1)c1ccccc1	.	.	1	.	3
NC(=O)[C@@H]1CCCN1C(=O)[C@@H](Cc1ccccc1)NC(=O)[C@H]1O[C@@H](n2ccc(N)nc2=O)[C@H](O)[C@@H]1O	.	.	1	.	-4
Cc1ccc(N2CCC3CC2c2cc(-c4ccc(C(F)(F)F)cc4)ccc23)cc1 (configuration not stated)	3	0	0	0	-12

Source: PubChem BioAssay (The Scripps Research Institute Molecular Screening Center)
